In ChEMBL document CHEMBL4834436, “Discovery of the S1P2 Antagonist GLPG2938 (1-[2-Ethoxy-6-(trifluoromethyl)-4-pyridyl]-3-[[5-methyl-6-[1-methyl-3-(trifluoromethyl)pyrazol-4-yl]pyridazin-3-yl]methyl]urea), a Preclinical Candidate for the Treatment of Idiopathic Pulmonary Fibrosis” (J Med Chem, 2021):
Values after ≈ are worked out from the molar mass of the structure shown. Active and inactive are the calls of the source. No cut-off for these calls is given here.

What was measured:
[1] = Clearance in beagle dog at 1 mg/kg, iv measured up to 24 hrs by LC-MS/MS analysis; assay type: ADME, organism-based, Canis lupus familiaris; settings: in vivo
How it was run: (§1)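 Non-naive male Beagle dogs (n = 3) given 1 mg/kg iv as 10 min infusion; after 3-day washout, oral gavage 5 or 1 mg/kg in PEG400/MC 0.5% or MC 0.5% after ≥12 h fast. Jugular or cephalic blood into lithium heparin to 24 h; plasma analysed. Plasma protein binding: 5 μM compound, 4 h incubation.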

[2] = Half life in beagle dog at 1 mg/kg, iv measured up to 24 hrs by LC-MS/MS analysis; assay type: ADME, organism-based, Canis lupus familiaris; settings: in vivo; how it was run: as §1
[3] = Plasma protein binding CD1 mouse plasma at 5 uM incubated for 4 hrs; assay type: ADME, cell-free; settings: read-out: PPB (converted)
How it was run: (§2)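 Male CD1 mice, composite design, n = 6 per route; iv 1 mg/kg in PEG200/water 60/40, oral gavage 5 mg/kg in Tween 80/MC 0.5% or PEG400/MC 0.5% after ≥12 h fast. Li-heparin blood sampled to 24 h, plasma by LC-MS/MS; noncompartmental analysis. Plasma protein binding: 5 μM compound, 4 h incubation.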

[4] = Clearance in Sprague-Dawley rat at 1 mg/kg, iv measured up to 24 hrs by LC-MS/MS analysis; assay type: ADME, organism-based; settings: in vivo
How it was run: (§3)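 Male Sprague-Dawley rats (6–8 weeks), n = 3 per route; iv bolus 1 mg/kg in PEG200/water 60/40; gavage 5 or 10 mg/kg in PEG400/MC 0.5% after ≥12 h fast. Li-heparin plasma sampled to 24 h, LC-MS/MS, noncompartmental analysis. Plasma protein binding: 5 μM compound, 4 h incubation.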

[5] = target: T1, Sphingosine 1-phosphate receptor 2 (Homo sapiens, UniProt O95136); experiment: Antagonist activity at recombinant human S1P2 receptor in HFL1 cells assessed as inhibition of EC80 S1P-induced IL8 release incubated for 16 to 24 hrs in absence of HSA by ELISA; assay type: functional, cell-based
How it was run: (§4)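 HFL-1 lung fibroblasts seeded in 96- or 384-well plates, then medium replaced by starvation medium with 1% heat-inactivated FBS, ±1.95% HSA (2% HSA condition), 16–24 h. 10-point 1/3 dilutions, 30 μM top final, 1 h, then S1P at EC80 (without HSA: 1 μM 96-well or 0.5 μM 384-well; with HSA: 5 or 2 μM).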

[6] = Oral bioavailability in CD1 mouse at 5 mg/kg measured up to 24 hrs by LC-MS/MS analysis; assay type: ADME, organism-based; settings: in vivo; how it was run: as §2
[7] = Thermodynamic solubility in FaSSIF; assay type: physicochemical; settings: read-out: Therm_solubility
CYP2C9 = CYP2C9 (Homo sapiens, UniProt P11712); experiment: Inhibition of recombinant CYP2C9 (unknown origin) at 10 uM; assay type: ADME
[8] = Half life in Sprague-Dawley rat at 1 mg/kg, iv measured up to 24 hrs by LC-MS/MS analysis; assay type: ADME, organism-based; settings: in vivo; how it was run: as §3
[9] = Thermodynamic solubility in FaSSGF at pH 1.6; assay type: physicochemical; settings: read-out: Therm_solubility
[10] = Plasma protein binding Sprague-Dawley rat plasma at 5 uM incubated for 4 hrs; assay type: ADME, cell-free; settings: read-out: PPB (converted); how it was run: as §3
[11] = Clearance in CD1 mouse at 1 mg/kg, iv measured up to 24 hrs by LC-MS/MS analysis; assay type: ADME, organism-based; settings: in vivo; how it was run: as §2
[12] = Intrinsic clearance unbound in mouse liver microsomes at 1 uM […] by LC-MS/MS analysis; assay type: ADME, Microsome
[13] = target: T1, Sphingosine 1-phosphate receptor 2; experiment: Antagonist activity at recombinant human S1P2 receptor in HFL1 cells assessed as inhibition of EC80 S1P-induced IL8 release measured as unbound concentration incubated for 16 to 24 hrs in presence of 2% HSA by ELISA; assay type: functional, cell-based; settings: filed as antagonist, time 16-24 hrs
How it was run: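 IL8 IC50 from the 2% HSA condition converted to free IC50 = IC50 × fu,medium, where fu,medium is estimated from human plasma protein binding fraction unbound and the serum percentage used in the assay.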

[14] = Volume of distribution at steady state in Sprague-Dawley rat at 1 mg/kg, iv measured up to 24 hrs by LC-MS/MS analysis; assay type: ADME, organism-based; settings: in vivo, read-out: Vdss; how it was run: as §3
[15] = Half life in CD1 mouse at 1 mg/kg, iv measured up to 24 hrs by LC-MS/MS analysis; assay type: ADME, organism-based; settings: in vivo; how it was run: as §2
[16] = Oral bioavailability in beagle dog at 5 mg/kg measured up to 24 hrs by LC-MS/MS analysis; assay type: ADME, organism-based, Canis lupus familiaris; settings: in vivo; how it was run: as §1
[17] = Volume of distribution at steady state in CD1 mouse at 1 mg/kg, iv measured up to 24 hrs by LC-MS/MS analysis; assay type: ADME, organism-based; settings: in vivo, read-out: Vdss; how it was run: as §2
[18] = target: T1, Sphingosine 1-phosphate receptor 2; experiment: Antagonist activity at human S1P2 receptor expressed in CHO cells assessed as EC80 S1P-induced calcium flux measured for 3 mins by fluorescence assay; assay type: functional, cell-based
How it was run: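 Same dye-loaded, starved human S1P2-CHO cells; after agonist readout, 15 min at 37 °C, then stimulated with S1P at EC80, fluorescence read 3 min. Max/baseline ratio normalized to vehicle and S1P EC80. 10-point 1/3 dilutions from 20 μM final; IC50 derived; geometric mean of ≥2 runs.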

[19] = target: T1, Sphingosine 1-phosphate receptor 2; experiment: Antagonist activity at recombinant human S1P2 receptor expressed in CHO cells assessed as EC80 S1P-induced activation incubated for 4 hrs in presence of [35S]GTPgammaS by Topcount reader; assay type: functional, cell-based
How it was run: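 Membranes from stable lines overexpressing recombinant human S1P2, preincubated with PVT-WGA SPA beads, mixed with compound serial dilutions, [35S]GTPγS and S1P at EC80. Incubated 4 h at room temperature, centrifuged, scintillation counted. Antagonist mode; IC50 as geometric mean of ≥2 runs.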

[20] = Volume of distribution at steady state in beagle dog at 1 mg/kg, iv measured up to 24 hrs by LC-MS/MS analysis; assay type: ADME, organism-based, Canis lupus familiaris; settings: in vivo, read-out: Vdss; how it was run: as §1
[21] = Intrinsic clearance unbound in human liver microsomes at 1 uM […] by LC-MS/MS analysis; assay type: ADME, Microsome
[22] = target: T1, Sphingosine 1-phosphate receptor 2; experiment: Antagonist activity at recombinant human S1P2 receptor in HFL1 cells assessed as inhibition of EC80 S1P-induced IL8 release incubated for 16 to 24 hrs in presence of 2% HSA by ELISA; assay type: functional, cell-based; how it was run: as §4
CYP3A4 = CYP3A4 (Homo sapiens, UniProt P08684); experiment: Inhibition of recombinant CYP3A4 (unknown origin) at 10 uM; assay type: ADME
CYP2C19 = CYP2C19 (Homo sapiens, UniProt P33261); experiment: Inhibition of recombinant CYP2C19 (unknown origin) at 10 uM; assay type: ADME
[23] = Plasma protein binding beagle dog plasma at 5 uM incubated for 4 hrs; assay type: ADME, cell-free, Canis lupus familiaris; settings: read-out: PPB (converted); how it was run: as §1
[24] = Oral bioavailability in Sprague-Dawley rat at 5 mg/kg measured up to 24 hrs by LC-MS/MS analysis; assay type: ADME, organism-based; settings: in vivo; how it was run: as §3
[25] = target: Voltage-gated inwardly rectifying potassium channel KCNH2 (Homo sapiens, UniProt Q12809); experiment: Inhibition of human ERG
Fibroblast = experiment: Prevention of S1P-induced human pulmonary fibroblasts contraction in collagen gel lattice mixture pretreated with TGFbeta for 72 hrs followed by treated at 0.5 to 5 uM compound incubated for 2 hrs then treated with S1P for 1 hr; assay type: functional, cell-based; settings: dose 0.5-5 µM, time 96.0 hrs, in the assay text read “96 hrs” for “72 hrs”
How it was run: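 Normal human lung fibroblasts pretreated 4 days with 1 ng/mL TGF-β, embedded in neutralized collagen I gels (200,000 cells/gel), kept 72 h in serum-free FGM with TGF-β for stress build-up. Compound added for 2 h, then 1 μM S1P; gels released and incubated 1 h at 37 °C; gel area imaged. Mean with 95% CI.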

Mus musculus [26] = experiment: Antifibrotic activity against intranasal bleomycin-induced C57BL/6 mouse lung fibrosis model assessed as reduction in Ashcroft score at 1 to 10 mg/kg, po twice daily for 14 days; assay type: functional, organism-based; settings: dose 1-10 mg/kg, time 14.0 day
How it was run: (§5)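 Male C57BL/6 mice (7–8 weeks on arrival, one week acclimation) given bleomycin intranasally; prophylactic oral dosing twice daily for 14 days. Lungs scored histologically by Matsuse-modified Ashcroft score; 14–15 mice per group; Mann–Whitney vs bleomycin/vehicle.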

[27] = Oral bioavailability in beagle dog at 1 mg/kg measured up to 24 hrs by LC-MS/MS analysis; assay type: ADME, organism-based, Canis lupus familiaris; settings: in vivo; how it was run: as §1
[28] = Oral bioavailability in Sprague-Dawley rat at 10 mg/kg measured up to 24 hrs by LC-MS/MS analysis; assay type: ADME, organism-based; settings: in vivo; how it was run: as §3
Mus musculus [29] = experiment: Antifibrotic activity against intranasal bleomycin-induced C57BL/6 mouse lung fibrosis model assessed as reduction in Ashcroft score at 3 to 30 mg/kg, po twice daily for 14 days; assay type: functional, organism-based; settings: dose 3-30 mg/kg, time 14.0 day; how it was run: as §5

T1 sequence (O95136 whole entry): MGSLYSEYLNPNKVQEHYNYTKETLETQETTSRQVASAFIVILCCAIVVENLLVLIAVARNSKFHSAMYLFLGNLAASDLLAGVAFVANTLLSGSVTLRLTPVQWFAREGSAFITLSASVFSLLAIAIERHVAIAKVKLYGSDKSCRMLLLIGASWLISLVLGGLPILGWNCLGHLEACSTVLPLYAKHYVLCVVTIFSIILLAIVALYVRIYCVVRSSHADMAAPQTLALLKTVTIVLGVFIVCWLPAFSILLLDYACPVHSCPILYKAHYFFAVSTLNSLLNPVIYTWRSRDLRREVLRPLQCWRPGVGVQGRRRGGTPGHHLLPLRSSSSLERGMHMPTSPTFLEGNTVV
Voltage-gated inwardly rectifying potassium channel KCNH2, sequence (Q12809 whole entry): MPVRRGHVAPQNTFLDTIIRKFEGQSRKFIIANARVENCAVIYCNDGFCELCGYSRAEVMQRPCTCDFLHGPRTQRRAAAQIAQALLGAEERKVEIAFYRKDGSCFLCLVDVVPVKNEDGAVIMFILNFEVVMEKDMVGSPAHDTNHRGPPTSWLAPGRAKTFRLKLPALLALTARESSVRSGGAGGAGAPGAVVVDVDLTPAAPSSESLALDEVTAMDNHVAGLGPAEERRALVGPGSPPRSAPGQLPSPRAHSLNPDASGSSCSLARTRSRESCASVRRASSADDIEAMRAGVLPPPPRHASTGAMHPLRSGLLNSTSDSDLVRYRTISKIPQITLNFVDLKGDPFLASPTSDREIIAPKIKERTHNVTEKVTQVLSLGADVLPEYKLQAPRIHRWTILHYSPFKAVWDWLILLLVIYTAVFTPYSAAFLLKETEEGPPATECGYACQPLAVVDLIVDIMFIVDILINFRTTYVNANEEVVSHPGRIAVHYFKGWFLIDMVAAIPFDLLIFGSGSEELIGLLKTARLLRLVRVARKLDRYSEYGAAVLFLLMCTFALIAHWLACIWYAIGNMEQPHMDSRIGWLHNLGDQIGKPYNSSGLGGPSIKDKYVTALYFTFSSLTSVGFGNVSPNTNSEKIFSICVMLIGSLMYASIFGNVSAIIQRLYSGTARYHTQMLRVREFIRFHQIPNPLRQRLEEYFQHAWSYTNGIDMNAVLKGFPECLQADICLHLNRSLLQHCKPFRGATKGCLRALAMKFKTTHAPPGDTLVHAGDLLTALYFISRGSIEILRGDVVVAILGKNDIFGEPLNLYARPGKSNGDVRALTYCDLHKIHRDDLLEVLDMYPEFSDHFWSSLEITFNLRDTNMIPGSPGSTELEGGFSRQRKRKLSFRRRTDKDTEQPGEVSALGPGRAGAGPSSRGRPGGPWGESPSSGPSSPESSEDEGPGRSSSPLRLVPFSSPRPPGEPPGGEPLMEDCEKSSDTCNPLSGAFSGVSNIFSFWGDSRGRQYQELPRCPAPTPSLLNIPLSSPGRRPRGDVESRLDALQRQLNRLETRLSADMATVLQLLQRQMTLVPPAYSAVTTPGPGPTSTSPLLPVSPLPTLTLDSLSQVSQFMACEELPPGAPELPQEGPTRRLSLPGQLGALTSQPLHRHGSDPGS
CYP3A4, sequence (P08684 whole entry): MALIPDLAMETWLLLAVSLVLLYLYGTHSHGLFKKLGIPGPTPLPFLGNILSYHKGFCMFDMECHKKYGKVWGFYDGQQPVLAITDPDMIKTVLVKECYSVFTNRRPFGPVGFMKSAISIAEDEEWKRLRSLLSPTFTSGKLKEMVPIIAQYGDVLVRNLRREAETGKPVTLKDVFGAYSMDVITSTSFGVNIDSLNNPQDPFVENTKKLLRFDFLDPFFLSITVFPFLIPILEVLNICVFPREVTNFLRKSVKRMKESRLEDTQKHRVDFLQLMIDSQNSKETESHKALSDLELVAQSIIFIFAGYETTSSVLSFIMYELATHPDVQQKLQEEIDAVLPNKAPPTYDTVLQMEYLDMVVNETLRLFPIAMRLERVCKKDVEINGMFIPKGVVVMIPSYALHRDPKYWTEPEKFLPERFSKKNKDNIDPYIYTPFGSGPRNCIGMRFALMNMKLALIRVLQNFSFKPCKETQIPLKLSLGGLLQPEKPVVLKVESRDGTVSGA
CYP2C19, sequence (P33261 whole entry): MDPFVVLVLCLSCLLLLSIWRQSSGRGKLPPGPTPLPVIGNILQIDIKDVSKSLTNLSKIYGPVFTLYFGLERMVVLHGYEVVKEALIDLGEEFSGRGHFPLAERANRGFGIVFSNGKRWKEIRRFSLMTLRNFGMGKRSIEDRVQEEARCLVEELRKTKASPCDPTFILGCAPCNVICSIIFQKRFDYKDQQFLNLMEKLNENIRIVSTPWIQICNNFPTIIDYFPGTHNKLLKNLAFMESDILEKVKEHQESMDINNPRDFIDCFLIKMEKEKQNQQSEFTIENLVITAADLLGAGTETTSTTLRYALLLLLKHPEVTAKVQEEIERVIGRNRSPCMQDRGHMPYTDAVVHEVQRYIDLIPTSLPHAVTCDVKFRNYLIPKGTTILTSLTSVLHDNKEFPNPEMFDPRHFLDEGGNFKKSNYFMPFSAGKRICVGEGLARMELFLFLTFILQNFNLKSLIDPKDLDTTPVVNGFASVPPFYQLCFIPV
CYP2C9, sequence (P11712 whole entry): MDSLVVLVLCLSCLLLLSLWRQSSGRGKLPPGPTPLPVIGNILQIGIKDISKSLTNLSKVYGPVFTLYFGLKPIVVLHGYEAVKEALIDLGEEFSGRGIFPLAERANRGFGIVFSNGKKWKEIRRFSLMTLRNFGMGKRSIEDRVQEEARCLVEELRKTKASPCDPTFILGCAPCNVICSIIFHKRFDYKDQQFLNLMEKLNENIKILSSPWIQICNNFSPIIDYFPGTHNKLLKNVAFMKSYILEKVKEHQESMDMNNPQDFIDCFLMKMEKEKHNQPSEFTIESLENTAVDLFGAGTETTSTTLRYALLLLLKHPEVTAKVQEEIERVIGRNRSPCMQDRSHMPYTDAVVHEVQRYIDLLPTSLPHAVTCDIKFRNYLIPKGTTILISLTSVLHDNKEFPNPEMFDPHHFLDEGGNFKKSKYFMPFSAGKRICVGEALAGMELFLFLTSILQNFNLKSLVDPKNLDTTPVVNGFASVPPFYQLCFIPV

Row | SMILES | clearance [1] | half-life [2] | fraction unbound at 4 h, 5 µM [3] | clearance [4] | IC50 [5] | bioavailability [6] | solubility thermodynamic [7] | half-life [8] | solubility thermodynamic [9] | fraction unbound at 4 h, 5 µM [10] | clearance [11] | CL free [12] | fIC50 [13] | Vd [14] | half-life [15] | Vd [17] | IC50 [18] | IC50 [19] | Vd [20] | CL free [21] | further results
1 | CCOc1cc(NC(=O)NCc2cc(C)c(-c3cn(C)nc3C(F)(F)F)nn2)cc(Cl)n1 | 7.83 mL/min/kg | 186 min | 0.002 | 4.17 mL/min/kg | 20 nM | 20% | 36 µg/mL (≈ 76.6 µM) | 66 min | 5 µg/mL (≈ 10.6 µM) | 0.001 | 10.3 mL/min/kg | < 23 L/h/kg | 1 nM | 0.38 L/kg | 33 min | 0.49 L/kg | 7.7 µM | 20 µM | 2.1 L/kg | < 2.6 L/h/kg | inhibition at 10 µM (CYP2C9): 58%; bioavailability [16]: 30%; IC50 [22]: 45 nM; inhibition at 10 µM (CYP3A4): 23%; inhibition at 10 µM (CYP2C19): 61%; fraction unbound at 4 h, 5 µM [23]: 0.016; bioavailability [24]: 10%
2 | CCOc1cc(NC(=O)NCc2cc(C)c(-c3cn(C)nc3C(F)(F)F)nn2)cc(C(F)(F)F)n1 | 1.67 mL/min/kg | 456 min | 0.001 | 1.52 mL/min/kg | 29 nM | 64% | 23 µg/mL (≈ 45.7 µM) | 162 min | 2.7 µg/mL (≈ 5.36 µM) | < 0.001 | 4 mL/min/kg | 8.4 L/h/kg | 0.6 nM | 0.35 L/kg | 138 min | 0.81 L/kg | 8.8 µM | 29 µM | 1.1 L/kg | < 2.3 L/h/kg | inhibition (INH) [25]: Not Active; Activity (Fibroblast): Active; IC50 [22]: 87 nM; Activity (Mus musculus [26]): Active; fraction unbound at 4 h, 5 µM [23]: 0.003; bioavailability [24]: 29%
3 | CCOc1nc(C)cc(NC(=O)NCc2cc(C)c(-c3cn(C)nc3C(F)(F)F)nn2)c1C | 11 mL/min/kg | 96 min | 0.014 | 6.17 mL/min/kg | 16 nM | 29% | 15 µg/mL (≈ 32.4 µM) | 60 min | 505 µg/mL (≈ 1090 µM) | 0.004 | 12.2 mL/min/kg | 17 L/h/kg | 1.3 nM | 0.54 L/kg | 27 min | 0.47 L/kg | 4.5 µM | 16 µM | 1.5 L/kg | 2.2 L/h/kg | bioavailability [27]: 39%; IC50 [22]: 49 nM; bioavailability [28]: 84%; Activity (Mus musculus [29]): Active; fraction unbound at 4 h, 5 µM [23]: 0.022
